The target of test [1] is Matrix metalloproteinase-14 (Homo sapiens, UniProt P50281). Description: Inhibition of Matrix metalloprotease-14. The method in brief:
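Catalytic-domain MMP-14 stock (10 μM) activated with trypsin (5 μg/mL) for 20 min at 25 °C, then quenched with soybean trypsin inhibitor (50 μg/mL). Run in Tris buffer pH 7.5 (100 mM Tris, 100 mM NaCl, 10 mM CaCl₂, 0.16% Brij 35) with 1 nM enzyme and 10 μM Mca-Pro-Leu-Gly-Leu-Dpa-Ala-Arg-NH₂ (final). Fluorogenic cleavage read; IC50 derived.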

Test [2] deals with Matrix metalloproteinase-9 (Homo sapiens, UniProt P14780). The experiment in a line: Inhibition of human matrix metalloprotease-9 (MMP-9). The method in brief:
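Human catalytic-domain MMP-9 stock (1 μM) activated with 1 mM APMA for 1 h at 37 °C. Assayed at 1 nM enzyme in Tris buffer pH 7.5 (100 mM Tris, 100 mM NaCl, 10 mM CaCl₂, 0.16% Brij 35) with ≤1% DMSO. Inhibitor preincubated 15 min at 37 °C, then 5 μM Mca-Arg-Pro-Lys-Pro-Tyr-Ala-Nva-Trp-Met-Lys(Dnp)-NH₂ added for 1 h at 37 °C. Fluorescence read at ex 328/em 393 nm; IC50 taken from dose–response.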

Test [3] concerns the target T1, Matrilysin (Homo sapiens, UniProt P09237).
T1 sequence (P09237 whole entry): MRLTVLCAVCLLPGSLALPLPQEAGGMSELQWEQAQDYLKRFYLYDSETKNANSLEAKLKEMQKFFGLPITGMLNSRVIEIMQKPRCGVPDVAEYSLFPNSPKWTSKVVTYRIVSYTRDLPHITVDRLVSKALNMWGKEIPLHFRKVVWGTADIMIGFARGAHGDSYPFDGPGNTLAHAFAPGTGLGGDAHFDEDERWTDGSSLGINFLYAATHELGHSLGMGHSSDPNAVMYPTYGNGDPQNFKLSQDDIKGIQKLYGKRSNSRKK
Description: Inhibition of human matrix metalloprotease-7 (MMP-7).

Test [4] has as its target Stromelysin-1 (Homo sapiens, UniProt P08254).

Sequence of Matrix metalloproteinase-9 (P14780 whole entry): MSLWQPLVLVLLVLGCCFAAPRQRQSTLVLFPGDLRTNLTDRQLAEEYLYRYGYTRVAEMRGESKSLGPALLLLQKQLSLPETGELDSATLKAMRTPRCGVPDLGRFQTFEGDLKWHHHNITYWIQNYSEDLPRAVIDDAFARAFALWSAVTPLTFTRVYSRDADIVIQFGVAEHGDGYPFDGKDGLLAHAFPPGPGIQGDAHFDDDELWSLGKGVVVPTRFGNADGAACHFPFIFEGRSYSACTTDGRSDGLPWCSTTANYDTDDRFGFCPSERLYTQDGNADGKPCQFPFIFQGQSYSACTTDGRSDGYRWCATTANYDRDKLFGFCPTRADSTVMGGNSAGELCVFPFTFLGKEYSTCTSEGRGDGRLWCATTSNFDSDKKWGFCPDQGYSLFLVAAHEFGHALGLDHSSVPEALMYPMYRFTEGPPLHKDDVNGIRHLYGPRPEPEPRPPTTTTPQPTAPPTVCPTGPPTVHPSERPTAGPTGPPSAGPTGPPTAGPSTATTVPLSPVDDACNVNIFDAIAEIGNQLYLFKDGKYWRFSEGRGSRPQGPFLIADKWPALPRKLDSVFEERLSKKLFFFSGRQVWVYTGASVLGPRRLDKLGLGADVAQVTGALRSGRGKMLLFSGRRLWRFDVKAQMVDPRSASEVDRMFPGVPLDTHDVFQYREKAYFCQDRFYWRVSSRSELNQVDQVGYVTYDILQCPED
Sequence of Stromelysin-1 (P08254 whole entry): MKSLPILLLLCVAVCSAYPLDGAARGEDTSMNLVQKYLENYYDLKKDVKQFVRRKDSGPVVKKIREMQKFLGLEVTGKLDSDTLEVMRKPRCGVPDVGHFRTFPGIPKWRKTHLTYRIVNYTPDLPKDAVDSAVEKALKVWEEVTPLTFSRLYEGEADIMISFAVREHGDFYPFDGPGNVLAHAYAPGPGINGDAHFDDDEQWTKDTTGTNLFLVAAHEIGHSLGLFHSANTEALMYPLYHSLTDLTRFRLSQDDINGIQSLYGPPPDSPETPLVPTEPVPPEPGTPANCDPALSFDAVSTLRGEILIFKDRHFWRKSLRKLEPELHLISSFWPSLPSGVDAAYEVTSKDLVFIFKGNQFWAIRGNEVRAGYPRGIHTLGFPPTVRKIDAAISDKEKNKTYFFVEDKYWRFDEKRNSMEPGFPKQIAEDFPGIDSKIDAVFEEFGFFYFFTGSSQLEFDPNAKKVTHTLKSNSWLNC

On to `CNC(=O)[C@H](Cc1ccccc1)NC(=O)[C@H](CC(C)C)[C@H](CSc1cccs1)C(=O)NO` [BATIMASTAT], for which the IC50 came out at 4.6 nM in test [1] and 0.6 nM in test [2].

`CNC(=O)[C@H](Cc1ccc(OC)cc1)NC(=O)[C@@H](CC(=O)NO)CC(C)C`: the half-inhibitory concentration (IC50) in test [3] and in test [4] was 30 nM in each case.

The IC50 is the concentration at which inhibition is half-maximal. Read a high IC50 as weaker potency.

The values are drawn from ChEMBL document CHEMBL1144897, “A potent, selective inhibitor of matrix metalloproteinase-3 for the topical treatment of chronic dermal ulcers” (J Med Chem, 2003).
